Results collected from several papers.
Compare with care: the assays were run in different laboratories.
Target: Dual specificity mitogen-activated protein kinase kinase 1 (MAP2K1, Homo sapiens, UniProt Q02750)

c1cncc(-c2cccc(Nc3nccc(NC4CCCCC4)n3)c2)c1
remaining binding (binding, competition with immobilised ligand; 10 µM): 79%

O=C(NCCCN1CCOCC1)c1ccc(Nc2nccc(-c3cc4ccccc4s3)n2)cc1
remaining binding (binding, competition with immobilised ligand; 1 µM): 75%

C[C@@H](c1ccc(-n2cnc3c(N)ncnc32)cc1)N1CCc2nn(C)c(Cc3ccccc3)c2C1=O
remaining binding (binding, competition with immobilised ligand; 0.1 µM): 89%

Cc1nc(Nc2ncc(C(=O)Nc3c(C)cccc3Cl)s2)cc(N2CCN(CCO)CC2)n1
remaining binding (cell-free assay, competition with immobilised ligand; 0.1 µM): 89%

CNC(=O)[C@@H]1CC[C@@H](n2c(-c3ccc4cnccc4c3)nc3ccc(C(=O)NCc4cccc(C(N)=O)c4)cc32)C1
remaining binding (binding, competition with immobilised ligand; 1 µM): 100%

O=C(c1ccc(Nc2nccc(-c3cc4ccccc4s3)n2)cc1)N1CCC(N2CCCC2)CC1
remaining binding (binding, competition with immobilised ligand; 1 µM): 54%

COc1cnc(Nc2cccc(S(N)(=O)=O)c2)nc1N1CCN(c2ccccc2)CC1
remaining binding (binding, competition with immobilised ligand; 1 µM): 90%

CCN(CC)Cc1cc(Nc2ccnc3cc(Cl)ccc23)ccc1O
remaining binding (cell-free assay, competition with immobilised ligand; 0.1 µM): 95%

O=C1CCc2cc(Nc3cc(OC4CCOCC4)c([N+](=O)[O-])cc3Cl)ccc2N1
remaining binding (cell-free assay, competition with immobilised ligand; 1 µM): 72%

O=C(Nc1c[nH]nc1C(=O)NC1CCNCC1)c1cc(F)cc(F)c1
remaining binding (binding, competition with immobilised ligand; 1 µM): 80%

COc1ccc2cc(OCC3(C(=O)O)CN(C(=O)c4ccc(F)cc4)C3)ccc2c1
remaining binding (cell-free assay, competition with immobilised ligand; 1 µM): 100%

CNC(=O)c1cc(Oc2ccc(NC(=O)Nc3ccc(Cl)c(C(F)(F)F)c3)cc2)ccn1
remaining binding (cell-free assay, competition with immobilised ligand; 0.1 µM): 100%

CN(C)c1nccc(-c2cnc3ncccn23)n1
remaining binding (binding, competition with immobilised ligand; 1 µM): 81%

N#CC1(c2ccccn2)CCN(Cc2cc(C(=O)N3CCCC3)c(=O)n3ccccc23)CC1
remaining binding (cell-free assay, competition with immobilised ligand; 1 µM): 100%

C=CC(=O)N1CCC(C(=O)NCC(=O)N2CCN(c3nc(-c4cnc(N)nc4C(F)F)nc(N4CCOCC4)n3)CC2)CC1
remaining binding (binding, competition with immobilised ligand; 1 µM): 69%

Cc1noc([C@H]2C[C@@H](c3ccc(C(F)(F)F)cc3)CN(C(=O)N3CCS(=O)(=O)C3)C2)n1
remaining binding (cell-free assay, competition with immobilised ligand; 1 µM): 100%

CN1CC[C@H](c2c(O)cc(O)c3c(=O)cc(-c4ccccc4Cl)oc23)[C@H](O)C1
remaining binding (cell-free assay, competition with immobilised ligand; 10 µM): 92%

C[C@@H]1CN(c2ccc3ncc(-c4ccc5[nH]nc(C6CC6)c5c4)n3n2)C[C@H](C)O1
remaining binding (binding, competition with immobilised ligand; 50 nM): 80%

COc1cc2ncnc(Nc3ccc(F)c(Cl)c3)c2cc1OCCCN1CCOCC1
remaining binding (cell-free assay, competition with immobilised ligand; 10 µM): 83%

CCN1CCN(Cc2ccc(C(=O)Nc3ccc(C)c(Oc4ccc5c(c4)CC(=O)N5)c3)cc2C(F)(F)F)CC1
remaining binding (binding, competition with immobilised ligand; 1 µM): 100%

F[C@@H]1CCN(c2nccc(-c3cnn4ncccc34)n2)C1
remaining binding (binding; 1 µM): 89%

Cc1ccc(NC(=O)c2ccc(CN3CCN(C)CC3)cc2)cc1Nc1nccc(-c2cccnc2)n1
remaining binding (cell-free assay, competition with immobilised ligand; 0.1 µM): 95%

CCCOc1ccc([C@@H]2[C@@H](C(=O)O)[C@H](c3ccc4c(c3)OCO4)CN2CC(=O)Nc2c(CC)cccc2CC)cc1
remaining binding (cell-free assay, competition with immobilised ligand; 1 µM): 93%

O=C(c1ccc(Nc2ncc(Cl)c(-c3ccc(Cl)s3)n2)cc1)N1CCC(N2CCCC2)CC1
remaining binding (binding, competition with immobilised ligand; 1 µM): 18%

COc1ccc2c(c1)O[C@@H](c1ccc(OC)c(OC)c1)C[C@H]2NC(=O)C1(c2ccc3c(c2)OC(F)(F)O3)CC1
remaining binding (cell-free assay, competition with immobilised ligand; 1 µM): 86%

C[C@H]1CCN(c2nccc(-c3cnn4ncccc34)n2)C1
remaining binding (binding, competition with immobilised ligand; 1 µM): 66%

CS(=O)(=O)CCNCc1ccc(-c2ccc3ncnc(Nc4ccc(OCc5cccc(F)c5)c(Cl)c4)c3c2)o1
remaining binding (cell-free assay, competition with immobilised ligand; 10 µM): 87%

CC(=O)Nc1c(C(C)=O)c(=O)n(C)c2nc(-c3ccc(Cl)cc3Cl)c(-c3ccc(Cl)cc3)cc12
remaining binding (cell-free assay, competition with immobilised ligand; 1 µM): 100%

CN(C)c1ncc(F)c(-c2cnn3ncccc23)n1
remaining binding (binding, competition with immobilised ligand; 1 µM): 78%

Cc1c(-c2ccccc2)oc2c(C(=O)OCCN3CCCCC3)cccc2c1=O
remaining binding (cell-free assay, competition with immobilised ligand; 10 µM): 95%

C[C@@H](c1cccc(C#N)c1)n1cc(Cl)cc(C(N)=O)c1=N
remaining binding (cell-free assay, competition with immobilised ligand; 1 µM): 80%

Cc1cnn2ncc(-c3ccnc(N(C)C)n3)c2c1
remaining binding (binding; 1 µM): 82%
